Measured values taken from ChEMBL document CHEMBL2146445, “Discovery of BIIB042, a Potent, Selective, and Orally Bioavailable γ-Secretase Modulator” (ACS Med Chem Lett, 2011).
Calls of active or inactive are those of the source. The calls are words filed in the database; no cut-off is given here.

Assays:
[1] = Modulation of gamma-secretase in CHO cells overexpressing APP V717 mutant assessed as reduction in amyloid beta42 level after 17 hrs by ELISA; format: cell-based; conditions: Cricetulus griseus
Method in brief: (§1)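 CHO cells overexpressing APP V717F; Aβ42, Aβ40 and Aβ38 quantified together in each well by multiplex Aβ ELISA. EC50 is the mean of at least two determinations.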

CHO [2] = assay: Modulation of gamma-secretase in CHO cells overexpressing APP V717 mutant assessed as increase in amyloid beta38 level after 17 hrs by ELISA; format: cell-based; conditions: Cricetulus griseus; method in brief: as §1
CHO [3] = assay: Modulation of gamma-secretase in CHO cells overexpressing APP V717 mutant assessed as effect on amyloid beta40 level after 17 hrs by ELISA; format: cell-based; conditions: Cricetulus griseus; method in brief: as §1
[4] = Drug uptake in CF1 mouse brain at 30 mg/kg, po after 4 hrs; format: ADME, organism-based; set-up: dose 30 mg/kg, route oral; conditions: read-out: Drug uptake
Method in brief: (§2)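 Wild-type CF-1 mice received a single oral dose as a solution in ethanol:propylene glycol:10% solutol (1:1:8). Animals were sacrificed 4 h after dosing. Brain and plasma were collected for drug concentration and Aβ levels. Aβ change was expressed relative to vehicle-treated controls.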

[5] = Plasma concentration in CF1 mouse at 30 mg/kg, po after 4 hrs; format: ADME, organism-based; set-up: dose 30 mg/kg, route oral
Method in brief: (§3)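 Wild-type (CF-1) mice given compound orally as a solution in ethanol:propylene glycol:10% solutol (1:1:8). Animals sacrificed 4 h post-dose; brain and plasma collected for drug exposure and Aβ levels.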

Mus musculus [6] = assay: Antialzheimer activity in CF1 mouse assessed as reduction in amyloid beta42 level in brain at 30 mg/kg, po after 4 hrs by ELISA; format: functional; set-up: scale not given: the % may be the effect or the level left; method in brief: as §2
[7] = Modulation of gamma-secretase
[8] = Plasma concentration in CF1 mouse at 50 mg/kg, po after 4 hrs; format: ADME, organism-based; set-up: dose 50 mg/kg, route oral; method in brief: as §3
[9] = Drug uptake in CF1 mouse brain at 50 mg/kg, po after 4 hrs; format: ADME, organism-based; set-up: dose 50 mg/kg, route oral; conditions: read-out: Drug uptake; method in brief: as §2
Mus musculus [10] = assay: Antialzheimer activity in CF1 mouse assessed as reduction in amyloid beta42 level in brain at 50 mg/kg, po after 4 hrs by ELISA; format: functional; method in brief: as §2

Compound	EC50 [1]	concentration at 4 h [4]	concentration at 4 h [5]	EC50 [7]	concentration at 4 h [8]	concentration at 4 h [9]	Activity (CHO [2])	Activity (CHO [3])	Activity (Mus musculus [6])	Activity (Mus musculus [10])
CC1CCN(C(c2ccc(F)cc2)c2ccc(CC(=O)O)cc2-c2ccc(C(F)(F)F)cc2)CC1 (configuration not stated)	2900 nM	–	–	–	–	–	Active	inactive	–	–
CC1CCN(C(c2ccc(F)cc2)c2ccc(C3(C(=O)O)CC3)cc2-c2ccc(C(F)(F)F)cc2)CC1 (configuration not stated)	2200 nM	–	–	–	–	–	Active	inactive	–	–
CC(C(=O)O)c1ccc(C(c2ccc(F)cc2)N2CCC(F)CC2)c(-c2ccc(C(F)(F)F)cc2)c1 (configuration not stated)	2000 nM	–	–	–	–	–	Active	inactive	–	–
C[C@@H](C(=O)O)c1ccc(-c2ccccc2)c(F)c1 [TARENFLURBIL]	–	–	–	300000 nM	–	–	–	–	–	–
CC1CCN(C(c2ccc(F)cn2)c2ccc(C(C)C(=O)O)cc2-c2ccc(C(F)(F)F)cc2)CC1 (configuration not stated)	3700 nM	–	–	–	–	–	Active	inactive	–	–
O=C(O)Cc1ccc(C(c2ccc(F)cc2)N2CCC(C(F)(F)F)CC2)c(-c2ccc(C(F)(F)F)cc2)c1 (configuration not stated)	1100 nM	–	–	–	26 µM	7.4 µM	Active	inactive	–	20%
CC(C(=O)O)c1ccc(C(c2ccc(F)cc2)N2CCCC2)c(-c2ccc(C(F)(F)F)cc2)c1 (configuration not stated)	2300 nM	–	–	–	–	–	Active	inactive	–	–
CC(C(=O)O)c1ccc(C(c2ccc(F)cc2)N2CCN(C)CC2)c(-c2ccc(C(F)(F)F)cc2)c1 (configuration not stated)	> 10000 nM	–	–	–	–	–	Active	inactive	–	–
O=C(O)Cc1ccc(C(c2ccc(F)cc2)N2CCC(C(F)(F)F)CC2)c(-c2ccc(F)cc2)c1 (configuration not stated)	2300 nM	–	–	–	–	–	Active	inactive	–	–
CC(C)CCN(Cc1ccc(CC(=O)O)cc1-c1ccc(C(F)(F)F)cc1)c1ccc(C(F)(F)F)cc1	1000 nM	–	–	–	–	0.6 µM	–	–	–	–
CC1CCN(C(c2ccc(F)cc2)c2ccc(C(C)C(=O)O)cc2-c2cnc(C(C)(C)C)nc2)CC1 (configuration not stated)	4500 nM	–	–	–	–	–	Active	inactive	–	–
CC(C(=O)O)c1ccc(C(c2ccc(F)cc2)N2CCCCC2)c(-c2ccc(C(F)(F)F)cc2)c1 (configuration not stated)	1400 nM	–	–	–	–	–	Active	inactive	–	–

Further compounds by falling EC50 [1], results first:

EC50 [1]	concentration at 4 h [4]	concentration at 4 h [5]	EC50 [7]	concentration at 4 h [8]	concentration at 4 h [9]	Compound	Activity (CHO [2])	Activity (CHO [3])	Activity (Mus musculus [6])	Activity (Mus musculus [10])
620 nM	12.1 µM	16.3 µM	–	–	–	CC(C(=O)O)c1ccc(C(c2ccc(F)cc2)N2CC3CCCC3C2)c(-c2ccc(C(F)(F)F)cc2)c1 (configuration not stated)	Active	inactive	30%	–
580 nM	10.9 µM	25.2 µM	–	–	–	CC1CCN(C(c2ccc(C(F)(F)F)nc2)c2ccc(C(C)C(=O)O)cc2-c2ccc(C(F)(F)F)cc2)CC1 (configuration not stated)	Active	inactive	23%	–
560 nM	–	–	–	6.3 µM	1 µM	CC(C)(C)c1ccc(-c2cc(CC(=O)O)ccc2C(c2ccc(F)cc2)N2CCC(C(F)(F)F)CC2)cc1 (configuration not stated)	Active	inactive	–	inactive
420 nM	19.4 µM	27.1 µM	–	–	–	CC1CCN(C(c2ccc(Cl)cc2)c2ccc(C(C)C(=O)O)cc2-c2ccc(C(F)(F)F)cc2)CC1 (configuration not stated)	Active	inactive	25%	–
400 nM	–	–	–	–	–	CC(C(=O)O)c1ccc(C(c2ccc(F)cc2)N2CCC3(CC2)CC3)c(-c2ccc(C(F)(F)F)cc2)c1 (configuration not stated)	Active	inactive	–	–
390 nM	18.4 µM	27.2 µM	–	–	–	CC1CCN(C(c2ccc(F)cc2)c2ccc(C(C)C(=O)O)cc2-c2ccc(C(F)(F)F)cc2)CC1 (racemic)	Active	inactive	45%	–
390 nM	3.1 µM	10.7 µM	–	–	–	CC(C(=O)O)c1ccc(C(c2ccc(F)cc2)N2CC3CCC(C3)C2)c(-c2ccc(C(F)(F)F)cc2)c1 (configuration not stated)	Active	inactive	25%	–
330 nM	13 µM	20.4 µM	–	–	–	CCC(C(=O)O)c1ccc(C(c2ccc(F)cc2)N2CCC(C)CC2)c(-c2ccc(C(F)(F)F)cc2)c1 (configuration not stated)	Active	inactive	40%	–
300 nM	25.3 µM	27.2 µM	–	–	–	CC(C(=O)O)c1ccc(C(c2ccc(F)cc2)N2CCC(C)(C)CC2)c(-c2ccc(C(F)(F)F)cc2)c1 (configuration not stated)	Active	inactive	30%	–
250 nM	12 µM	20.8 µM	–	–	–	CC1CCN(C(c2ccc(F)c(F)c2)c2ccc(C(C)C(=O)O)cc2-c2ccc(C(F)(F)F)cc2)CC1 (configuration not stated)	Active	inactive	40%	–
250 nM	–	–	–	–	–	CCCC(C(=O)O)c1ccc(C(c2ccc(F)cc2)N2CCC(C)CC2)c(-c2ccc(C(F)(F)F)cc2)c1 (configuration not stated)	Active	inactive	–	–
180 nM	14.4 µM	21.7 µM	–	–	–	CC(C(=O)O)c1ccc(C(c2ccc(F)cc2)N2CCC(C(F)(F)F)CC2)c(-c2ccc(C(F)(F)F)cc2)c1 (configuration not stated)	Active	inactive	40%	–
180 nM	14 µM	20.5 µM	–	–	–	CC1CCN(C(c2ccc(C(F)(F)F)cc2)c2ccc(C(C)C(=O)O)cc2-c2ccc(C(F)(F)F)cc2)CC1 (configuration not stated)	Active	inactive	inactive	–
170 nM	2.5 µM	5.3 µM	–	–	–	CC(C(=O)O)c1ccc(C(c2ccc(F)cc2)N2CCCC(C)(C)C2)c(-c2ccc(C(F)(F)F)cc2)c1 (configuration not stated)	Active	inactive	25%	–
120 nM	–	–	–	–	–	CC1CCN(C(c2ccc(F)cc2)c2ccc(C(C(=O)O)C(C)C)cc2-c2ccc(C(F)(F)F)cc2)CC1 (configuration not stated)	Active	inactive	–	–
120 nM	–	–	–	32.2 µM	5.7 µM	CC(C)CC(C(=O)O)c1ccc(C(c2ccc(F)cc2)N2CCCCC2)c(-c2ccc(C(F)(F)F)cc2)c1 (configuration not stated)	Active	inactive	–	30%
110 nM	11.8 µM	29.6 µM	–	–	–	CC1CCN(C(c2ccc(F)cc2)c2ccc(C(CC3CC3)C(=O)O)cc2-c2ccc(C(F)(F)F)cc2)CC1 (configuration not stated)	Active	inactive	40%	–
40 nM	–	–	–	–	–	CC(C)(C)CC(C(=O)O)c1ccc(C(c2ccc(F)cc2)N2CCCCC2)c(-c2ccc(C(F)(F)F)cc2)c1 (configuration not stated)	Active	inactive	–	–
